Test results as given in ChEMBL document CHEMBL1287652, “QSAR modeling, synthesis and bioassay of diverse leukemia RPMI-8226 cell line active agents” (2010).

Assays:
Type in all cases: functional
[1] = test system: COLO 205; assay: Antitumor activity against human COLO205 cells after 48 hrs by sulforhodamine B assay; conditions: COLO 205, 48 h
Method in brief: (§1)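 Cells were grown in RPMI-1640 with 5% FBS and 2 mM L-glutamine, plated at 5000–40,000 cells/well, and preincubated for 24 h. A time-zero plate was TCA-fixed. Compounds were added from DMSO stock at five concentrations for 48 h at 37 °C. Cells were fixed with TCA (adherent 10%, suspension 16%) and stained with SRB, and A515 was read. GI50 and TGI were calculated from Tz, control and test absorbances.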

[2] = test system: SF-268; assay: Antitumor activity against human SF268 cells after 48 hrs by sulforhodamine B assay; conditions: SF-268, 48 h
Method in brief: (§2)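 Cells were cultured in RPMI-1640 (5% FBS, 2 mM L-glutamine), pre-incubated for 24 h with time-zero plates TCA-fixed, then exposed for 48 h to five serial dilutions. The SRB read-out at 515 nm used time-zero, control and test absorbances. GI50 solves [(Ti−Tz)/(C−Tz)]×100 = 50 (net protein increase). TGI is the concentration giving 100% growth inhibition.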

[3] = test system: UACC-62; assay: Antitumor activity against human UACC62 cells after 48 hrs by sulforhodamine B assay; conditions: UACC-62, 48 h
Method in brief: (§3)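 Cells grown in RPMI-1640 with 5% FBS and 2 mM glutamine, plated and preincubated 24 h; time-zero plates TCA-fixed. Five-level serial dilutions added, 48 h at 37 °C. TCA fixation, SRB staining, absorbance 515 nm. GI50 derived from [(Ti−Tz)/(C−Tz)]×100 = 50; TGI is concentration giving 100% growth inhibition.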

[4] = test system: 786-0; assay: Antitumor activity against human 786-0 cells after 48 hrs by sulforhodamine B assay; conditions: 786-0, 48 h; method in brief: as §1
[5] = test system: KM12; assay: Antitumor activity against human KM12 cells after 48 hrs by sulforhodamine B assay; conditions: KM12, 48 h; method in brief: as §1
[6] = test system: SK-MEL-28; assay: Antitumor activity against human SK-MEL-28 cells after 48 hrs by sulforhodamine B assay; conditions: SK-MEL-28, 48 h; method in brief: as §2
[7] = test system: LOX IMVI; assay: Antitumor activity against human LOXIMVI cells after 48 hrs by sulforhodamine B assay; method in brief: as §1
[8] = test system: DU-145; assay: Antitumor activity against human DU145 cells after 48 hrs by sulforhodamine B assay; conditions: DU-145, 48 h; method in brief: as §1
[9] = test system: SNB-19; assay: Antitumor activity against human SNB19 cells after 48 hrs by sulforhodamine B assay; conditions: SNB-19, 48 h; method in brief: as §2
[10] = test system: SK-MEL-2; assay: Antitumor activity against human SK-MEL-2 cells after 48 hrs by sulforhodamine B assay; conditions: SK-MEL-2, 48 h; method in brief: as §2
[11] = test system: K562; assay: Antitumor activity against human K562 cells after 48 hrs by sulforhodamine B assay; conditions: K562, 48 h; method in brief: as §1
[12] = Antitumor activity against human […] cells at 10 uM after 48 hrs by sulforhodamine B assay relative to control; conditions: values are per cent of control
Method in brief: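 NCI panel lines were grown in RPMI-1640 with 5% FBS and 2 mM L-glutamine and seeded at 5000–40,000 cells/well according to doubling time. After 24 h at 37 °C, 5% CO2, one dose from a DMSO stock was added for 48 h. Cells were TCA-fixed (10% final adherent, 16% suspension), SRB-stained and read at 515 nm. Percent growth is relative to untreated control.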

[13] = test system: NCI/ADR-RES; assay: Antitumor activity against human NCI/ADR-RES cells after 48 hrs by sulforhodamine B assay; method in brief: as §2
[14] = test system: RXF 393; assay: Antitumor activity against human RXF393 cells after 48 hrs by sulforhodamine B assay; conditions: RXF 393, 48 h; method in brief: as §2
[15] = test system: UACC-257; assay: Antitumor activity against human UACC257 cells after 48 hrs by sulforhodamine B assay; conditions: UACC-257, 48 h; method in brief: as §3
[16] = test system: A549; assay: Antitumor activity against human A549 cells after 48 hrs by sulforhodamine B assay; conditions: A549, 48 h; method in brief: as §1
[17] = test system: PC-3; assay: Antitumor activity against human PC3 cells after 48 hrs by sulforhodamine B assay; conditions: PC-3, 48 h; method in brief: as §2
[18] = test system: NCI-H226; assay: Antitumor activity against human NCI-H226 cells after 48 hrs by sulforhodamine B assay; conditions: NCI-H226, 48 h; method in brief: as §2
[19] = test system: M14; assay: Antitumor activity against human M14 cells after 48 hrs by sulforhodamine B assay; conditions: M14, 48 h; method in brief: as §1
[20] = test system: U-251; assay: Antitumor activity against human U251 cells after 48 hrs by sulforhodamine B assay; conditions: U-251, 48 h; method in brief: as §3
[21] = test system: CCRF-CEM; assay: Antitumor activity against human CCRF-CEM cells after 48 hrs by sulforhodamine B assay; method in brief: as §1
[22] = test system: A498; assay: Antitumor activity against human A498 cells after 48 hrs by sulforhodamine B assay; conditions: A498, 48 h; method in brief: as §1
[23] = test system: OVCAR-8; assay: Antitumor activity against human OVCAR8 cells after 48 hrs by sulforhodamine B assay; conditions: OVCAR-8, 48 h; method in brief: as §2
[24] = test system: OVCAR-3; assay: Antitumor activity against human OVCAR-3 cells after 48 hrs by sulforhodamine B assay; conditions: OVCAR-3, 48 h; method in brief: as §2
[25] = test system: ACHN; assay: Antitumor activity against human ACHN cells after 48 hrs by sulforhodamine B assay; method in brief: as §1
[26] = test system: MCF7; assay: Antitumor activity against human MCF7 cells after 48 hrs by sulforhodamine B assay; conditions: MCF7, 48 h; method in brief: as §1

COc1ccc(NC(=O)Nc2ccccc2OCCCOc2ccccc2NC(=O)Nc2ccc(OC)cc2)cc1
GI50 [1]: 14.3 µM | TGI [1]: > 100 µM | GI50 [2]: 7.3 µM | TGI [2]: > 100 µM | GI50 [3]: > 100 µM | TGI [3]: > 100 µM | TGI [4]: > 100 µM | GI50 [5]: > 100 µM | TGI [5]: > 100 µM | GI50 [6]: > 100 µM | TGI [6]: > 100 µM | GI50 [7]: > 100 µM | TGI [7]: > 100 µM | GI50 [8]: > 100 µM | TGI [8]: > 100 µM | GI50 [9]: 4.3 µM | TGI [9]: 26.1 µM | GI50 [10]: > 100 µM | TGI [10]: > 100 µM | GI50 [11]: 31.7 µM | TGI [11]: > 100 µM | growth, % of control at 10 µM [12]: 77% | GI50 [13]: > 100 µM | TGI [13]: > 100 µM | TGI [14]: > 100 µM | GI50 [15]: > 100 µM | TGI [15]: > 100 µM | GI50 [16]: > 100 µM | TGI [16]: > 100 µM | GI50 [17]: > 100 µM | TGI [17]: > 100 µM | GI50 [18]: > 100 µM | TGI [18]: > 100 µM | GI50 [19]: 45.7 µM | TGI [19]: > 100 µM | GI50 [20]: 3.7 µM | TGI [20]: 28.8 µM | GI50 [21]: 14.4 µM | TGI [21]: 78.9 µM | GI50 [22]: 16 µM | TGI [22]: 72.9 µM | GI50 [23]: 8.9 µM | TGI [23]: > 100 µM | GI50 [24]: > 100 µM | TGI [24]: > 100 µM | GI50 [25]: > 100 µM | TGI [25]: > 100 µM | GI50 [26]: > 100 µM | TGI [26]: > 100 µM
